Assay results: paper PMC8958324 (iScience, 2022)

How the values were obtained:
Rho F212W = Rho F212W (Bos taurus, UniProt P02699, F212W); experiment: Trp-based FRET assay, 11CR entry kinetics; format: binding, bovine
Outline: (§1)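 Mutant bovine opsin is expressed in HEK293F cells, regenerated with 5 μm 11CR overnight at 4°C, then 1D4-immunopurified in DDM and C9-peptide eluted. Receptor at 0.25–0.30 μm is diluted into 1% POPC/1% CHAPS bicelles, pH 6.0, stirred in a temperature-controlled cuvette, with 11CR at 0.5–30 μm final. Trp quenching (ex 295, em 330 nm) is fitted pseudo-first-order; k2 = kobs/[retinal]. Data are mean ± STD of ≥3 trials.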

Rho T94I [1] = target: T1, Rho T94I (Bos taurus, UniProt P02699, T94I); experiment: Trp-based FRET assay, 11CR entry kinetics; format: binding, bovine
Outline: as §1

opsin = details: 11CR binding with opsin; ref Tian et al., 2017a; cited from earlier work
Rho A269W = Rho A269W (Bos taurus, UniProt P02699, A269W); experiment: regeneration with 11CR; format: binding, bovine; details: expressed at very low level
S144-Alexa488 Rho F212A = S144-Alexa488 Rho F212A (Bos taurus, UniProt P02699, F212A/S144F); experiment: Alexa488-based FRET assay, 11CR entry kinetics; format: binding, bovine; details: F212A vs wt; Eyring plot
Outline: (§2)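 Bovine opsin bearing S144azF is expressed in HEK293F cells with 1 mm azF for 96 h and regenerated with 11CR. It is purified by 1D4 immunopurification in DDM and labelled on resin with 50 μm Alexa488-DIBO for 18 h at 25°C. Labelled receptor (5–50 nm) sits in 1% POPC/1% CHAPS bicelles, pH 6.0, with 0.5–30 μm 11CR. Fluorescence (ex 488, em 520 nm) decay gives kobs; kon = kobs/[retinal], measured across temperatures for Eyring plots; mean ± STD.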

S144-Alexa488 Rho F208W = S144-Alexa488 Rho F208W (Bos taurus, UniProt P02699, F208W/S144F); experiment: Alexa488-based FRET assay, 11CR entry kinetics; format: binding, bovine; details: F208W vs wt; Eyring plot
Outline: as §2

Rho I189P [2] = target: T2, Rho I189P (Bos taurus, UniProt P02699, I189P); experiment: Trp-based FRET assay, 11CR entry kinetics; format: binding, bovine; details: I189P vs I189, TM5 single vs TM5/I189P double mutants, kon Trp
Outline: as §1

Rho A269Y = Rho A269Y (Bos taurus, UniProt P02699, A269Y); experiment: regeneration with 11CR; format: binding, bovine; details: 11CR 15 μM, over 48 h
Rho T94I [3] = target: T1, Rho T94I; experiment: Trp-based FRET assay, ATR release kinetics; format: binding, bovine
Outline: (§3)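 ATR release runs on HEK293F-expressed, 1D4-immunopurified mutant bovine rhodopsin at 0.25–0.30 μm in 1% POPC/1% CHAPS bicelles, pH 6.0. Release is followed as recovery of Trp fluorescence (ex 295, em 330 nm), the inverse of retinal-induced quenching, integrated for 2 s every 30 s. Traces are fitted to a single exponential to give koff, reported as mean ± STD of ≥3 trials.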

Rho A269F = Rho A269F (Bos taurus, UniProt P02699, A269F); experiment: Trp-based FRET assay, ATR release kinetics; format: binding, bovine
Outline: as §3

Rho I189P [4] = target: T2, Rho I189P; experiment: Trp-based FRET assay, ATR release kinetics; format: binding, bovine; details: I189P vs I189, TM5 single vs TM5/I189P double mutants, koff Trp
Outline: as §3

Rho F212A = Rho F212A (Bos taurus, UniProt P02699, F212A); experiment: Trp-based FRET assay, ATR release kinetics; format: binding, bovine
Outline: as §3

Row | 11CR entry kinetics normalized to the wt Rho (Rho F212W) | 11CR entry kinetics (relative to wt) (Rho T94I [1]) | regeneration with 11CR (Rho A269W) | reduction of activation enthalpy (Δ‡H) of 11CR entry (S144-Alexa488 Rho F212A) [kcal/mol] | increase of activation enthalpy (Δ‡H) of 11CR entry (S144-Alexa488 Rho F208W) [kcal/mol] | reduction of activation free energy Δ‡Gon by I189P (Rho I189P [2]) [kcal/mol] | regeneration with 11CR (Rho A269Y) | ATR release kinetics (relative to wt) (Rho T94I [3]) | ATR exit kinetics normalized to the wt Rho (Rho A269F) | reduction of activation free energy Δ‡Goff by I189P (Rho I189P [4]) [kcal/mol] | ATR exit kinetics normalized to the wt Rho (Rho F212A) | Structure (SMILES) | activation barrier Δ‡Gon (opsin) [kcal/mol]
1 | 0.043 ± 0.022 | 0.80 ± 0.04 | failed to regenerate | 3.7 ± 1.6 | 4.8 ± 3.1 | 1.6 ± 0.3 | could not be regenerated | – | – | – | – | CC1=C(/C=C/C(C)=C/C=C/C(C)=C/C=O)C(C)(C)CCC1 [11CR, 11-cis-retinal] | 13.5
2 | – | – | – | – | – | – | – | 0.17 ± 0.02 | 0.91 ± 0.07 | 1.6 ± 0.8 | 2.82 ± 1.0 | CC1=C(/C=C/C(C)=C/C=C/C(C)=C/C=O)C(C)(C)CCC1 [ATR, all-trans-retinal] | –
